PMC2906776 (Bioorganic & medicinal chemistry, 2009)

Legend:
[1] = system: MCF-7 cells; details: cited from earlier work
[2] = system: ER(+) Ishikawa cells; assay: Induction of alkaline phosphatase in Ishikawa cells; assay type: cell-based, human
[3] = system: T47D/neo cells; assay: ERE activation, luciferase reporter in T47D/neo cells; assay type: cell-based, human; details: read-out: EC50 ERE-luciferase activation, classical ER-dependent
Method in brief: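 T47D:A18/neo stable transfectants were grown in RPMI 1640 with 10% FBS and G418 (500 µg/mL), then held 3 days in phenol red-free, E2-depleted RPMI with G418. 8 × 10^6 cells were electroporated with ERE-tk-Luc (5 µg) plus pCMVβ β-gal (1 µg). The next day, test compound (10^-9–10^-7 mol/L), E2 (10^-9 mol/L) or ethanol vehicle was added for 18 h. Luciferase luminescence was normalized to β-gal.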

[4] = assay type: in vitro ADME, human; details: four days

17-beta estradiol [Compound E2]
Potency of E2 relative to the E2–dendrimer conjugate [1]: 3–4 orders of magnitude

NC[C@H]1O[C@@H]2O[C@H]3[C@H](O)[C@@H](O)[C@@H](O[C@H]4[C@H](O)[C@@H](O)[C@@H](O[C@H]5[C@H](O)[C@@H](O)[C@@H](O[C@H]6[C@H](O)[C@@H](O)[C@@H](O[C@H]7[C@H](O)[C@@H](O)[C@@H](O[C@H]8[C@H](O)[C@@H](O)[C@@H](O[C@H]1[C@H](O)[C@H]2O)O[C@@H]8CN)O[C@@H]7CN)O[C@@H]6CN)O[C@@H]5CN)O[C@@H]4CN)O[C@@H]3CN [ACD, Per-6-amino-6-deoxy-β-cyclodextrin]
Estrogenic activity, result in words [2]: inactive

[N-]=[N+]=NC[C@H]1O[C@@H]2O[C@H]3[C@H](O)[C@@H](O)[C@@H](O[C@H]4[C@H](O)[C@@H](O)[C@@H](O[C@H]5[C@H](O)[C@@H](O)[C@@H](O[C@H]6[C@H](O)[C@@H](O)[C@@H](O[C@H]7[C@H](O)[C@@H](O)[C@@H](O[C@H]8[C@H](O)[C@@H](O)[C@@H](O[C@H]1[C@H](O)[C@H]2O)O[C@@H]8CN=[N+]=[N-])O[C@@H]7CN=[N+]=[N-])O[C@@H]6CN=[N+]=[N-])O[C@@H]5C/N=[NH+]\[NH-])O[C@@H]4CN=[N+]=[N-])O[C@@H]3CN=[N+]=[N-] [Compound 2, Per-6-azido-6-deoxy-β-cyclodextrin]
Estrogenic activity, result in words [2]: inactive

Per-6-(estradiol-17-(1H-1,2,3-triazol-4-yl))-6-deoxy-β-cyclodextrin [Compound 7EqCD]
EC50 [3]: > 100 nM | Free EE2 in cell supernatant ([4]; 7EqCD 10 nM, Ishikawa cells): < 50 pM | Free estrogen (EE2 or E2) in cell supernatant, result in words ([4]; Ishikawa cell culture): EE2 was not observed above detection limits
